Test results from paper PMC5563391 (Investigational new drugs, 2015).

Assay: Phase 1 pharmacokinetics of ilorasertib in plasma
Format: in vivo, human
Details: for AUC(0-t) / Cmax / Tmax / half-life / AUC(0-inf): human, plasma; for half-life: t1/2, arm D
How it was run: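 Arm A patients took oral test compound once weekly, in the morning, on days 1, 8 and 15 of 28-day cycles, at 10–690 mg. Plasma was sampled intensively up to 72 h after dosing on days 1 and 15. Noncompartmental analysis gave Cmax, Tmax, t½, AUCt and AUC∞, plus dose-normalized values. Results are summarized by dose level as mean ± SD, with individual values where N=1.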

[1] = arm A, oral once weekly, first dose, 10 mg, N=3, mean ± SD
[2] = arm A, oral once weekly, first dose, 20 mg, N=1
[3] = arm A, oral once weekly, first dose, 40 mg, N=1
[4] = arm A, oral once weekly, first dose, 80 mg, N=2, mean ± SD
[5] = arm A, oral once weekly, first dose, 160 mg, N=3, mean ± SD
[6] = arm A, oral once weekly, first dose, 240 mg, N=5, mean ± SD
[7] = arm A, oral once weekly, first dose, 340 mg, N=3, mean ± SD
[8] = arm A, oral once weekly, first dose, 440 mg, N=4, mean ± SD
[9] = arm A, oral once weekly, first dose, 540 mg, N=3, mean ± SD
[10] = arm A, oral once weekly, first dose, 640 mg, N=6, mean ± SD
[11] = arm A, oral once weekly, first dose, 690 mg, N=1
[12] = arm A, oral once weekly, first dose, all doses, N=32, mean ± SD
[13] = iv, 32 mg, arm D, IV infusion, 32 mg, day 1, N=4, mean ± SD
[14] = iv, 32 mg, arm D, IV infusion, 32 mg, day 15, N=3, mean ± SD
[15] = po, 40 mg, arm A, oral once weekly, first dose, N=1

## Nc1ncc(-c2cnn(CCO)c2)c2scc(-c3ccc(NC(=O)Nc4cccc(F)c4)cc3)c12 [Ilorasertib]
Arm A, oral
  coefficient of variation for dose-normalized Cmax: approximately 66%
[1]
  AUC0–24/D (dose-normalized AUC0–24): 65.8 ± 35.0 ng·h/mL/mg
  AUC∞/D (dose-normalized AUC∞): 70.9 ± 37.9 ng·h/mL/mg
  Cmax/D (dose-normalized Cmax): 3.74 ± 1.56 ng/mL/mg
[2]
  AUC0–24/D (dose-normalized AUC0–24): 27.2 ng·h/mL/mg
  AUC∞/D (dose-normalized AUC∞): 28.5 ng·h/mL/mg
  Cmax/D (dose-normalized Cmax): 2.98 ng/mL/mg
[3]
  AUC0–24/D (dose-normalized AUC0–24): 43.9 ng·h/mL/mg
  AUC∞/D (dose-normalized AUC∞): 45.8 ng·h/mL/mg
  Cmax/D (dose-normalized Cmax): 4.95 ng/mL/mg
[4]
  AUC0–24/D (dose-normalized AUC0–24): 15.2 ± 5.10 ng·h/mL/mg
  AUC∞/D (dose-normalized AUC∞): 15.7 ± 5.18 ng·h/mL/mg
  Cmax/D (dose-normalized Cmax): 1.44 ± 4.90 ng/mL/mg
[5]
  AUC0–24/D (dose-normalized AUC0–24): 19.4 ± 8.86 ng·h/mL/mg
  AUC∞/D (dose-normalized AUC∞): 20.2 ± 9.28 ng·h/mL/mg
  Cmax/D (dose-normalized Cmax): 1.86 ± 0.98 ng/mL/mg
[6]
  AUC0–24/D (dose-normalized AUC0–24): 16.6 ± 12.4 ng·h/mL/mg
  AUC∞/D (dose-normalized AUC∞): 17.5 ± 13.5 ng·h/mL/mg
  Cmax/D (dose-normalized Cmax): 1.22 ± 0.59 ng/mL/mg
[7]
  AUC0–24/D (dose-normalized AUC0–24): 16.9 ± 2.56 ng·h/mL/mg
  AUC∞/D (dose-normalized AUC∞): 17.7 ± 2.09 ng·h/mL/mg
  Cmax/D (dose-normalized Cmax): 1.74 ± 1.0 ng/mL/mg
[8]
  AUC0–24/D (dose-normalized AUC0–24): 30.7 ± 17.1 ng·h/mL/mg
  AUC∞/D (dose-normalized AUC∞): 32.1 ± 18.0 ng·h/mL/mg
  Cmax/D (dose-normalized Cmax): 2.88 ± 1.89 ng/mL/mg
[9]
  AUC0–24/D (dose-normalized AUC0–24): 10.7 ± 2.0 ng·h/mL/mg
  AUC∞/D (dose-normalized AUC∞): 11.1 ± 2.28 ng·h/mL/mg
  Cmax/D (dose-normalized Cmax): 0.964 ± 0.183 ng/mL/mg
[10]
  AUC0–24/D (dose-normalized AUC0–24): 30.7 ± 23.1 ng·h/mL/mg
  AUC∞/D (dose-normalized AUC∞): 31.7 ± 23.4 ng·h/mL/mg
  Cmax/D (dose-normalized Cmax): 2.42 ± 1.57 ng/mL/mg
[11]
  AUC0–24/D (dose-normalized AUC0–24): 11.7 ng·h/mL/mg
  AUC∞/D (dose-normalized AUC∞): 12.3 ng·h/mL/mg
  Cmax/D (dose-normalized Cmax): 1.22 ng/mL/mg
[12]
  AUC0–24/D (dose-normalized AUC0–24): 26.3 ± 21.3 ng·h/mL/mg
  AUC∞/D (dose-normalized AUC∞): 27.6 ± 22.7 ng·h/mL/mg
  Cmax/D (dose-normalized Cmax): 2.16 ± 1.43 ng/mL/mg
Arm B, between days 1 and 15, multiple doses
  accumulation of study drug: no apparent accumulation
Arm C, oral ilorasertib with azacitidine
  pharmacokinetic interaction between ilorasertib and azacitidine: no apparent pharmacokinetic drug-drug interaction
Arm D, IV dosing
  time of peak plasma concentrations: end of the 4-hour infusion
iv, 32 mg, AUC0–24, arm D, IV infusion, 32 mg, day 1, N=4, mean ± SD
  AUC(0-t): 4980 ± 3900 ng·h/mL
iv, 32 mg, AUC0–24, arm D, IV infusion, 32 mg, day 15, N=3, mean ± SD
  AUC(0-t): 8220 ± 9110 ng·h/mL
[13]
  Cmax: 587 ± 360 ng/mL
  Tmax: 4.1 ± 0.3 h
[14]
  Cmax: 414 ± 140 ng/mL
  Tmax: 3.9 h
iv, 32 mg, IV infusion, 32 mg, day 1, N=4
  half-life: 6.2 ± 5.1 h
iv, 32 mg, IV infusion, 32 mg, day 15, N=3
  half-life: 5.8 ± 20.6 h
po, 10 mg
  AUC(0-inf): 710 ± 380 ng·h/mL
po, 10 mg, AUC0–24, arm A, oral once weekly, first dose, N=3, mean ± SD
  AUC(0-t): 660 ± 350 ng·h/mL
po, 20 mg
  AUC(0-inf): 570 ng·h/mL
po, 20 mg, arm A, oral once weekly, first dose, N=1
  Cmax: 60 ng/mL
po, 40 mg
  AUC(0-inf): 1830 ng·h/mL
[15]
  Cmax: 198 ng/mL
  Tmax: 3 h
po, 80 mg
  AUC(0-inf): 1260 ± 410 ng·h/mL
  AUC(0-t): 1220 ± 410 ng·h/mL
po, 160 mg
  AUC(0-inf): 3240 ± 1490 ng·h/mL
po, 240 mg
  AUC(0-inf): 4190 ± 3230 ng·h/mL
po, 320 mg, AUC0–24, arm B, oral twice weekly, 320 mg, day 1, N=6, mean ± SD
  AUC(0-t): 29700 ± 19000 ng·h/mL
po, 320 mg, AUC0–24, arm B, oral twice weekly, 320 mg, day 15, N=4, mean ± SD
  AUC(0-t): 30700 ± 15000 ng·h/mL
po, 340 mg
  AUC(0-inf): 6010 ± 710 ng·h/mL
po, 440 mg
  AUC(0-inf): 14100 ± 7940 ng·h/mL
